From ChEMBL document CHEMBL1131198, “From micromolar to nanomolar affinity: a systematic approach to identify the binding site of CGRP at the human calcitonin gene-related peptide 1 receptor” (J Med Chem, 1998)
Numbered stars: 1 amine (or outer) side, 2 acyl side, 3 side chain; on linkers, the order of the positions; unused ones are H or OH. Square brackets hold non-standard residues; d marks the D form. Peptide text beside a SMILES is read from it. X1 = O=C(C1(c2ccccc2)CC1CN[*:1])[*:2]; Hyp = O=C(O)[C@@H]1C[C@@H](O)CN1; Tic = O=C(O)[C@@H]1Cc2ccccc2CN1; X2 = O=C(C1CC1CN[*:1])[*:2]; Aib = CC(C)(N)C(=O)O

These molecules were tested against Calcitonin gene-related peptide type 1 receptor (Homo sapiens, UniProt Q16602) (assay: (§1) CGRP1 receptor affinity on human neuroblastoma cells SK-N-MC, which selectively express the human CGRP1 receptor.).
In short: (§2)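 SK-N-MC membranes (cells grown in DMEM, detached with PBS/0.02% EDTA, homogenized, pellet in Tris buffer pH 7.40 with 1% BSA, 0.1% bacitracin, stored -80 °C) diluted 1:10 in assay buffer (50 mM Tris, 150 mM NaCl, 5 mM MgCl2, 1 mM EDTA, pH 7.40).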

Sequence of Calcitonin gene-related peptide type 1 receptor (Homo sapiens, UniProt Q16602) (Q16602 whole entry): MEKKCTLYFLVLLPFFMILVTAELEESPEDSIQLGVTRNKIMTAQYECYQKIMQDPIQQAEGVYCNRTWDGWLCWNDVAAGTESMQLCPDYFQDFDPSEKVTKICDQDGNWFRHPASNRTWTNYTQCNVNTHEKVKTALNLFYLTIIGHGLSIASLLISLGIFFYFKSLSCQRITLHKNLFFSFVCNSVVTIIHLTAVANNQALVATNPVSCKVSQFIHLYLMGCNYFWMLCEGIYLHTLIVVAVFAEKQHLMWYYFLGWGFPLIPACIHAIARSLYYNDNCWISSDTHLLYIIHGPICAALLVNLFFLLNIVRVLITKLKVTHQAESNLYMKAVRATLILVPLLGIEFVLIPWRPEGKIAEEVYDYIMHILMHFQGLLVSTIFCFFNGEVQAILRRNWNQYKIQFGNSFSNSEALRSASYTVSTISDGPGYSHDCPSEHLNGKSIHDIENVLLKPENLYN

| Molecule | IC50 |
| --- | --- |
| CC(C)[C@H](NC(=O)[C@H](CC(N)=O)NC(=O)[C@@H](NC(=O)[C@@H]1CCCN1C(=O)[C@H](NC(=O)[C@@H](N)Cc1ccc(O)cc1)C(C)C)[C@@H](C)O)C(=O)NCC(=O)N[C@@H](CO)C(=O)N[C@@H](CCC(=O)O)C(=O)N[C@@H](C)C(=O)N[C@@H](Cc1ccccc1)C(=O)O | 19 µM |
| CC(C)[C@H](NC(=O)[C@H](CC(N)=O)NC(=O)[C@H](NC(=O)[C@@H]1CCCN1C(=O)[C@@H](NC(=O)[C@@H](N)Cc1ccc(O)cc1)C(C)C)[C@@H](C)O)C(=O)NCC(=O)N[C@@H](CO)C(=O)N[C@@H](CCC(=O)O)C(=O)N[C@@H](C)C(=O)N[C@@H](Cc1ccccc1)C(=O)O | No displacement |
| CC(C)[C@H](NC(=O)[C@H](CC(N)=O)NC(=O)[C@@H](NC(=O)[C@@H]1CCCN1C(=O)[C@@H](NC(=O)[C@@H](N)Cc1ccc(O)cc1)C(C)C)[C@@H](C)O)C(=O)NCC(=O)N[C@@H](CO)C(=O)N[C@H](CCC(=O)O)C(=O)N[C@@H](C)C(=O)N[C@@H](Cc1ccccc1)C(=O)O | No displacement |
| CC(C)[C@H](NC(=O)[C@H](CC(N)=O)NC(=O)[C@@H](NC(=O)[C@@H]1CCCN1C(=O)[C@@H](NC(=O)[C@@H](N)Cc1ccc(O)cc1)C(C)C)[C@@H](C)O)C(=O)NCC(=O)N[C@@H](CO)C(=O)N[C@@H](CCC(=O)O)C(=O)N[C@@H](C)C(=O)N[C@H](Cc1ccccc1)C(=O)O | No displacement |
| CC(C)[C@H](NC(=O)[C@@H](N)Cc1ccc(O)cc1)C(=O)N1CCC[C@H]1C(=O)N[C@H](C(=O)N[C@@H](CC(N)=O)C(=O)N[C@@H](C(=O)NCC(=O)N[C@@H](CO)C(=O)N[C@@H](CCC(=O)O)C(=O)N[C@@H](C)C(=O)N[C@@H](Cc1ccccc1)C(=O)O)C(C)C)[C@@H](C)O | No displacement |
| CC(C)[C@H](NC(=O)[C@H](CC(=O)O)NC(=O)[C@@H](NC(=O)[C@@H]1CCCN1C(=O)[C@@H](NC(=O)[C@@H](N)Cc1ccccc1)C(C)C)[C@@H](C)O)C(=O)NCC(=O)N1Cc2ccccc2C[C@H]1C(=O)N[C@@H](Cc1ccccc1)C(=O)N[C@@H](C)C(=O)N[C@@H](Cc1ccccc1)C(N)=O (H-FVPTDVG[Tic]FAF-NH2) | 0.146 µM |
| C[C@H](NC(=O)[C@@H](N)Cc1ccc(O)cc1)C(=O)N[C@@H](Cc1ccccc1)C(=O)O (H-Tyr-Ala-Phe-OH) | No displacement |
| CC(C)[C@H](NC(=O)[C@@H](N)Cc1ccc(O)cc1)C(=O)N1CCC[C@H]1C(=O)O (H-Tyr-Val-Pro-OH) | No displacement |
| C[C@H](NC(=O)[C@H](CCC(=O)O)NC(=O)[C@@H](N)Cc1ccc(O)cc1)C(=O)N[C@@H](Cc1ccccc1)C(=O)O (H-YEAF-OH) | No displacement |
| CC(C)[C@H](NC(=O)[C@@H](N)Cc1ccc(O)cc1)C(=O)N1CCC[C@H]1C(=O)N[C@H](C(=O)O)[C@@H](C)O (H-YVPT-OH) | No displacement |
| H-YGSEAF-OH | No displacement |
| H-YNVGSEAF-OH | No displacement |
| H-YSEAF-OH | No displacement |
| H-YVATNVGSEAF-OH | No displacement |
| H-YVGSEAF-OH | No displacement |
| H-YVPANVGSEAF-OH | No displacement |
| H-YVPFNVGSEAF-OH | No displacement |
| H-YVPTN-OH | No displacement |
| H-YVPTNAGSEAF-OH | No displacement |

What follows are molecules tested against Calcitonin gene-related peptide type 1 receptor (Homo sapiens, UniProt O60894+Q16602) (assay: as §1).
In short: as §2

Sequence of Calcitonin gene-related peptide type 1 receptor (Homo sapiens, UniProt O60894+Q16602) (Q16602 whole entry, one chain of several): as the sequence (Q16602 whole entry) above

| Molecule | IC50 [µM] |
| --- | --- |
| CC(C)[C@H](NC(=O)[C@H](CC(=O)O)NC(=O)[C@@H](NC(=O)[C@@H]1CCCN1C(=O)[C@@H](NC(=O)[C@@H](N)Cc1ccccc1)C(C)C)[C@@H](C)O)C(=O)NCC(=O)N1CCCC[C@H]1C(=O)N[C@@H](Cc1ccccc1)C(=O)N[C@@H](C)C(=O)N[C@@H](Cc1ccccc1)C(=O)O | 0.91 |
| CC(C)[C@H](NC(=O)[C@@H](CC(N)=O)NC(=O)[C@@H](NC(=O)[C@@H]1CCCN1C(=O)[C@@H](NC(=O)[C@@H](N)Cc1ccc(O)cc1)C(C)C)[C@@H](C)O)C(=O)NCC(=O)N[C@@H](CO)C(=O)N[C@@H](CCC(=O)O)C(=O)N[C@@H](C)C(=O)N[C@@H](Cc1ccccc1)C(=O)O | > 100 |
| CC(C)[C@H](NC(=O)[C@H](CC(=O)O)NC(=O)[C@@H](NC(=O)[C@@H]1CCCN1C(=O)[C@@H](NC(=O)[C@@H](N)Cc1ccccc1)C(C)C)[C@@H](C)O)C(=O)NCC(=O)N1CCC[C@H]1C(=O)N[C@@H](Cc1ccccc1)C(=O)N[C@@H](C)C(=O)N[C@@H](Cc1ccccc1)C(=O)O | 0.029 |
| CC(C)[C@H](NC(=O)[C@H](CC(=O)O)NC(=O)[C@@H](NC(=O)[C@@H]1CCCN1C(=O)[C@@H](NC(=O)[C@@H](N)Cc1ccccc1)C(C)C)[C@@H](C)O)C(=O)NCC(=O)N1C[C@H](O)C[C@H]1C(=O)N[C@@H](Cc1ccccc1)C(=O)N[C@@H](C)C(=O)N[C@@H](Cc1ccccc1)C(=O)O | 0.62 |
| CC(C)[C@H](NC(=O)[C@H](CC(N)=O)NC(=O)[C@@H](NC(=O)[C@@H]1CCCN1C(=O)[C@@H](NC(=O)[C@@H](N)Cc1ccc(O)cc1)C(C)C)[C@@H](C)O)C(=O)NCC(=O)N[C@@H](CO)C(=O)N[C@@H](CCC(=O)O)C(=O)N[C@H](C)C(=O)N[C@@H](Cc1ccccc1)C(=O)O | > 100 |
| CC(C)[C@H](NC(=O)[C@H](CC(N)=O)NC(=O)[C@@H](NC(=O)[C@@H]1CCCN1C(=O)[C@@H](NC(=O)[C@@H](N)Cc1ccc(O)cc1)C(C)C)[C@@H](C)O)C(=O)NCC(=O)N[C@H](CO)C(=O)N[C@@H](CCC(=O)O)C(=O)N[C@@H](C)C(=O)N[C@@H](Cc1ccccc1)C(=O)O | > 100 |
| CC(C)[C@H](NC(=O)[C@H](CC(N)=O)NC(=O)[C@@H](NC(=O)[C@@H]1CCCN1C(=O)[C@@H](NC(=O)[C@H](N)Cc1ccc(O)cc1)C(C)C)[C@@H](C)O)C(=O)NCC(=O)N[C@@H](CO)C(=O)N[C@@H](CCC(=O)O)C(=O)N[C@@H](C)C(=O)N[C@@H](Cc1ccccc1)C(=O)O | 80 |
| CC(C)[C@H](NC(=O)[C@H](CC(N)=O)NC(=O)[C@@H](NC(=O)[C@@H]1CCCN1C(=O)[C@@H](NC(=O)[C@@H](N)Cc1ccc(O)cc1)C(C)C)[C@@H](C)O)C(=O)NCC(=O)N[C@@H](CO)C(=O)N[C@@H](CCC(=O)O)C(=O)N[C@@H](C)C(=O)N[C@@H](Cc1ccccc1)C(=O)O | 3 |
| CC(C)[C@H](NC(=O)[C@H](CC(=O)O)NC(=O)[C@@H](NC(=O)[C@@H]1CCCN1C(=O)[C@@H](NC(=O)[C@@H](N)Cc1ccccc1)C(C)C)[C@@H](C)O)C(=O)NCC(=O)NC(C)(C)C(=O)N[C@@H](Cc1ccccc1)C(=O)N[C@@H](C)C(=O)N[C@@H](Cc1ccccc1)C(=O)O (H-FVPTDVG[Aib]FAF-OH) | 0.17 |
| CC(C)[C@H](NC(=O)[C@H](CC(=O)O)NC(=O)[C@@H](NC(=O)[C@@H]1CCCN1C(=O)[C@@H](NC(=O)[C@@H](N)Cc1ccccc1)C(C)C)[C@@H](C)O)C(=O)NCC(=O)NCC1CC1(C(=O)N[C@@H](Cc1ccccc1)C(=O)N[C@@H](C)C(=O)N[C@@H](Cc1ccccc1)C(=O)O)c1ccccc1 (stereo partly specified) (H-FVPTDVG[X1]FAF-OH) | > 3 |
| CC(C)[C@H](NC(=O)[C@H](CC(=O)O)NC(=O)[C@@H](NC(=O)[C@@H]1CCCN1C(=O)[C@@H](NC(=O)[C@@H](N)Cc1ccccc1)C(C)C)[C@@H](C)O)C(=O)NCC(=O)NCC1CC1C(=O)N[C@@H](Cc1ccccc1)C(=O)N[C@@H](C)C(=O)N[C@@H](Cc1ccccc1)C(=O)O (stereo partly specified) (H-FVPTDVG[X2]FAF-OH) | > 3 |
| CC(C)[C@H](NC(=O)[C@H](CC(N)=O)NC(=O)[C@@H](NC(=O)[C@@H]1C[C@@H](O)CN1C(=O)[C@@H](NC(=O)[C@@H](N)Cc1ccc(O)cc1)C(C)C)[C@@H](C)O)C(=O)NCC(=O)N[C@@H](CO)C(=O)N[C@@H](CCC(=O)O)C(=O)N[C@@H](C)C(=O)N[C@@H](Cc1ccccc1)C(=O)O (H-YV[Hyp]TNVGSEAF-OH) | 9 |
| Ac-FVPTDVGAFAF-OH | 0.205 |
| Ac-FVPTNVGSEAF-OH | 4.5 |
| Ac-PTDVGAFAF-OH | 0.49 |
| Ac-VPTDVGAFAF-OH | 0.3 |
| H-AVPTNVGSEAF-OH | 24 |
| H-FPPTNVGSEAF-OH | 3.4 |
| H-FVPPNVGSEAF-OH | > 10 |
| H-FVPTDVGAFAF-OH | 0.159 |
| H-FVPTDVGAHAF-OH | 0.36 |

| Molecule | IC50 [µM] |
| --- | --- |
| H-FVPTDVGPEAF-OH | 0.47 |
| H-FVPTDVGSEAF-OH | > 3 |
| H-FVPTDVGSQAF-OH | 1.2 |
| H-FVPTNPGSEAF-OH | > 10 |
| H-FVPTNVGPEAF-OH | 0.28 |
| H-FVPTNVGSEAF-OH | 3 |
| H-FVPTNVGSEPF-OH | > 10 |
| H-FVPTNVGSKAF-OH | 2.7 |
| H-FVPTNVGSPAF-OH | > 10 |
| H-FVPTNVPSEAF-OH | > 10 |
| H-FVPTPVGSEAF-OH | 4.5 |
| H-ILSSTNVGSEAF-OH | 10 |
| H-NFVPRSKISPEAF-OH | 10 |
| H-NFVPRSKISPQGY-OH | 10 |
| H-NFVPTNVGSNTY-OH | 10 |
| H-NFVPTNVGSQGY-OH | 10 |
| H-NVAPRSKISPEAF-OH | 10 |
| H-NVAPTNVGSEAF-OH | 10 |
| H-NVAPTNVGSQGY-OH | 10 |
| H-PTDVGAFAF-OH | 0.22 |
| H-VPTDVGAFAF-OH | 0.2 |

| Molecule | IC50 [µM] |
| --- | --- |
| H-YAPTNVGSEAF-OH | 8 |
| H-YFPTNVGSEAF-OH | 14 |
| H-YPTNVGSEAF-OH | 24 |
| H-YTNVGSEAF-OH | 18 |
| H-YVFTNVGSEAF-OH | 45 |
| H-YVPSNVGSEAF-OH | > 100 |
| H-YVPTAVGSEAF-OH | > 100 |
| H-YVPTDVGSEAF-OH | 5 |
| H-YVPTFVGSEAF-OH | 70 |
| H-YVPTLVGSEAF-OH | 7 |
| H-YVPTNVGAEAF-OH | 4 |
| H-YVPTNVGSAAF-OH | > 10 |
| H-YVPTNVGSEAY-OH | 32 |
| H-YVPTNVGSEGF-OH | 51 |
| H-YVPTNVGSFAF-OH | 4.79 |
| H-YVPTNVGSHAF-OH | 4.28 |
| H-YVPTNVGSKAF-OH | 6.5 |
| H-YVPTNVGSLAF-OH | 8.55 |
| H-YVPTNVGSQAF-OH | 6.9 |
| H-YVPTQVGSEAF-OH | 95 |
